Usually EC50 stands for the midpoint of the concentration-response curve.

The text below walks through data of ChEMBL document CHEMBL1121809, “Cyclic guanidines. 14. Imidazo[1,2-a]thienopyrimidin-2-one derivatives as blood platelet aggregation inhibitors” (J Med Chem, 1981).

Where only a bound is given, the exact number is not on record here.

Common to all, as to assay type: functional
Assay [1] concerns Rattus norvegicus. The experiment in a line: Ex vivo inhibition of collagen-induced blood platelet aggregation in rat was measured 2 hr after administration of vehical alone. Put shortly: (§1)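 Overnight-fasted rats were dosed orally at (50 mg/10 mL)/kg in 0.5% Tween 80; controls got vehicle at 10 mL/kg. PRP was made from carotid citrated blood 2 h later under pentobarbital. Collagen suspension (absorbance 0.270 at 420 nm) drove aggregation at 30 °C, 1100 rpm. Read-out was the initial maximal rate of absorbance fall (ΔA/min). Inhibition percent is versus controls; 5–7 rats, mean ± SD.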

Assay [2] deals with Rattus norvegicus. In words: (§2) Ex vivo inhibition of collagen-induced blood platelet aggregation in rat was measured 2 hr after oral administration of 50 mg/kg. The arrangement: scale not given here. Put shortly: as §1
Assay [3] is filed under the species Rattus norvegicus. In words: In vitro inhibition of collagen-induced blood platelet aggregation. In short, it runs like this:
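Rat PRP (about 5 × 10⁵ platelets/μL) was preincubated with compound added in saline or MeOH. Aggregation was started with bovine tendon collagen suspension in Tris buffer (absorbance 0.270 at 420 nm; lag 2–3 min). Read at 30 °C, 1100 rpm, as initial maximal rate ΔA/min. EC50 is the concentration giving 50% inhibition.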

Assay [4] is filed under the species Rattus norvegicus. In words: In vitro inhibition of ADP-induced blood platelet aggregation. In short, it runs like this: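 Rat carotid citrated blood was spun at 230g for 7 min to give PRP, adjusted with PPP to about 5 × 10⁵ platelets/μL. Compound in saline or MeOH was added before 10 μM ADP in Tris-HCl/NaCl pH 7.4 with CaCl₂. Aggregation was read at 30 °C, 1100 rpm, as maximal ΔA. EC50 is the concentration giving 50% inhibition.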

The species entered for assay [5] is Rattus norvegicus. In words: Inhibition of collagen-induced blood platelet aggregation in rat after 3 hrs. Put shortly: (§3)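 Fasted rats received one oral 50 mg/kg dose in 0.5% Tween 80, and PRP was prepared 3, 6 or 24 h later; vehicle controls were bled at 3 h. Collagen-induced aggregation was read as initial maximal rate ΔA/min at 30 °C. Percent inhibition is versus controls; 5–7 animals, mean ± SD.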

For assay [6], the species on record is Rattus norvegicus. The experiment in a line: Inhibition of collagen-induced blood platelet aggregation in rat after 24 hr. Put shortly: as §3
For assay [7], the species on record is Rattus norvegicus. The experiment in a line: Inhibition of collagen-induced blood platelet aggregation in rat after 6 hrs. Put shortly: as §3
Assay [8] is filed under the species Rattus norvegicus. The experiment in a line: Inhibition of ADP-induced blood platelet aggregation in rat after 6 hr. Put shortly:
(§4)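 This is an ex vivo time course after a single oral 50 mg/kg dose in 0.5% Tween 80 to fasted rats, with PRP made at 3, 6 or 24 h; controls got vehicle 3 h before blood collection. ADP (10 μM) aggregation was read as extent ΔA at 30 °C. Percent inhibition is versus controls; 5–7 animals, mean ± SD.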

For assay [9], the species on record is Rattus norvegicus. In words: Inhibition of ADP-induced blood platelet aggregation in rat after 3 hr. In short, it runs like this:
as §4

Assay [10] concerns Rattus norvegicus. The description is as §2. In short, it runs like this: as §1
Assay [11] is filed under the species Rattus norvegicus. The experiment in a line: Inhibition of ADP-induced blood platelet aggregation in rat after 24 hr. In short, it runs like this:
as §4

Turning to `Cl.O=C1CN2Cc3sccc3N=C2N1`, the Delta A/min in assay [1] is 0.308; in assay [2], 0.256 ΔA/min. Further, the EC50 in [3] is 10 µM; in [4] it was > 250 µM.
As for `Cl.O=C1CN2C=c3c4c(sc3=NC2=N1)CCCC4`, the Delta A/min in [1] is 0.183; in [5], 0.068; in assay [2] it was 0.047 ΔA/min; in assay [6], 0.185; in assay [7], 0.195. For the same compound, the EC50 in assay [3] came to 84 µM; in assay [4] it was 250 µM.
`CCCc1sc2c(c1C)CN1CC(=O)NC1=N2.Cl`: the Delta A/min is 0.154 in assay [8]; 0.09 in assay [5]; 0.242 in assay [6]; 0.128 in assay [9]; 0.09 ΔA/min in assay [10]; 0.213 in assay [7]. The EC50 in assay [3] was determined as 0.08 µM; in [4], 0.58 µM.
In the case of `Cl.O=C1CN2Cc3c(sc4c3CCc3ccccc3-4)N=C2N1`, the Delta A/min in [1] was 0.207; in assay [2] it was 0.191 ΔA/min. Moreover, the EC50 in assay [3] was determined as 0.9 µM; in [4], 19 µM.
Consider `CCOC(=O)N1CCc2c(sc3c2CN2CC(=O)NC2=N3)C1.Cl`, for which the Delta A/min in [1] was found to be 0.171; in assay [5] it was 120000; in assay [2], 115000; in [6] it was 30000; in [7], 0.072. Besides, the concentration for a half-maximal effect (EC50) turned out to be 0.12 µM in assay [3] and 1.2 µM in assay [4].
On to `Cc1sc2c(c1C)CN1CC(=O)NC1=N2.Cl`, for which the Delta A/min was 0.168 in assay [8]; 0.094 in assay [5]; 0.164 in [6]; 0.173 in assay [9]; 0.168 in [11]; 0.073 ΔA/min in assay [10]. Moreover, the Delta A/min in assay [7] is 0.153. Also, the EC50 worked out at 1 µM in [3] and 5 µM in assay [4].
For `Cl.O=C1CN2Cc3c(sc4c3CCC(O)C4)N=C2N1` (stereo not given), the Delta A/min in assay [1] was determined as 0.117; in assay [2], 2000. Also, the EC50 in [3] was found to be 0.1 µM; in assay [4], 2 µM.
For `CC1CCCc2c1sc1c2CN2C(=NC(=O)C2C)N1.Cl` (stereo not given) the same measures were 0.183, 0.047 ΔA/min, 0.03 µM and 3 µM.
For the compound `O=C1CN2Cc3ccsc3N=C2N1`, the EC50 in assay [3] and in assay [4] was > 250 µM throughout.
With `CCC1C(=O)NC2=Nc3sc4c(c3CN21)CCCC4` (stereo not given), the values for the concentration for a half-maximal effect (EC50) in assay [3] and in [4] were 60 µM and > 250 µM, respectively.
For `Cc1cc2c(s1)N=C1NC(=O)C(C)N1C2` (stereo not given) the same measures were 10 µM and 230 µM.
Consider `Cl.O=C1CN2Cc3c(sc4c3CCSC4)N=C2N1`, for which the Delta A/min was 0.178 in [1] and 0 in assay [2]. In addition, the EC50 is 0.54 µM in assay [3] and 2 µM in [4].
For `O=C1CN2Cc3c(sc4c3CCCC4Cc3ccccc3)N=C2N1` (stereo not given), the figures for the EC50 in [3] and in [4] were 4 µM and 160 µM, respectively.
Regarding `Cl.O=C1CN2Cc3c(sc4c3CCCCC4)N=C2N1`, the Delta A/min in assay [10] was 0.202 ΔA/min. Moreover, the EC50 in assay [3] was found to be 0.17 µM; in assay [4], 18 µM.
In the case of `O=C1CN2Cc3c(sc4c3COc3ccccc3-4)N=C2N1`, the EC50 in assay [3] is 1.6 µM; in assay [4] it was 34 µM.
On to `Cl.O=C1CN2Cc3c(-c4ccccc4)csc3NC2=N1`, for which the Delta A/min in assay [10] is 0.198 ΔA/min. In addition, the EC50 in assay [3] came out at 20 µM; in assay [4], 120 µM.
For the compound `CN1C(=O)CN2Cc3c(sc4c3CCCC4)N=C21`, the EC50 in [3] and in assay [4] was > 250 µM in each case.
Regarding `Cc1c(Cl)sc2c1CN1CC(=O)NC1=N2.Cl`, the Delta A/min in [8] was 0.121; in assay [5] it was 0.077; in [6], 0.166; in assay [9] it was 0.106; in [11], 0.122; in [10], 0.222 ΔA/min. Also, the Delta A/min in assay [7] is 0.166. In addition, the EC50 is 1.9 µM in [3] and 4.2 µM in assay [4].
For `Cc1cc2c(s1)NC1=NC(=O)CN1C2.Cl`, in assay [10], the Delta A/min is 0.162 ΔA/min. Also, the values for the EC50 in [3] and in assay [4] were 35 µM and 125 µM, respectively.
In the case of `Cl.O=C1CN2Cc3c(sc4c3CCC(OCc3ccccc3)C4)N=C2N1` (stereo not given), the Delta A/min in assay [1] amounted to 0.117; in assay [2], 42000. Moreover, the values for the EC50 in assay [3] and in [4] were 2.2 µM and 4.2 µM, respectively.
For the compound `Cc1csc2c1CN1CC(=O)NC1=N2.Cl`, the Delta A/min in assay [10] was 0.188 ΔA/min. Also, the EC50 in assay [3] amounted to 15 µM; in [4], 19 µM.
Take `CC1CCc2c(sc3c2CN2CC(=O)NC2=N3)C1.Cl` (stereo not given): the figures for the Delta A/min in assay [1] and in [2] were 0.178 and 0, respectively. The EC50 in assay [3] came out at 0.62 µM; in [4], 2 µM.
In the case of `Cc1sc2c(c1Cl)CN1C(=N2)NC(=O)C1C` (stereo not given), the EC50 in [3] was 0.9 µM; in assay [4], 150 µM.
As to `Cl.O=C1CN2Cc3c(sc4c3CCC4)N=C2N1`, in [10], the Delta A/min is 0.072 ΔA/min. For the same compound, the EC50 worked out at 0.25 µM in [3] and 40 µM in assay [4].
`O=C1CN2Cc3cscc3N=C2N1`: the EC50 in assay [3] was 90 µM; in assay [4], > 250 µM.
For `Cl.Cl.O=C1CN2Cc3c(sc4c3CCN(Cc3ccccc3)C4)N=C2N1`, the Delta A/min is 0.186 in [1] and 121000 in assay [2]. Besides, the results for the EC50 in [3] and in [4] were 29 µM and 13.5 µM, respectively.
For `Cl.O=C1CN2Cc3c(sc4c3CCOC4)N=C2N1` the same measures were 0.171, 113000, 0.2 µM and 1.3 µM.
Turning to `CC1CCCc2c1sc1c2CN2CC(=O)N=C2N1.Cl` (stereo not given), the Delta A/min is 0.079 in [8]; 0 in [5]; 0.116 in [6]; 0.053 in [9]; 0.118 in [11]; 0 in [10]. In addition, the Delta A/min in assay [7] was found to be 0.036. The half-maximal effective concentration (EC50) stood at 0.18 µM in assay [3] and 0.53 µM in assay [4].
As for `CCCc1c(CC)sc2c1CN1CC(=O)NC1=N2.Cl`, the Delta A/min in assay [10] is 0.008 ΔA/min. The EC50 in assay [3] was found to be 2.2 µM; in [4], 3 µM.
Regarding `CC1CCc2c(sc3c2CN2C(=N3)NC(=O)C2C)C1.Cl` (stereo not given), the Delta A/min stood at 0.207 in assay [1] and 152000 in [2]. Also, the EC50 in assay [3] is 0.2 µM; in assay [4] it was 32 µM.
As to `CCCCCc1sc2c(c1C)CN1CC(=O)NC1=N2.Cl`, in assay [10], the Delta A/min was 0.002 ΔA/min. The EC50 in [3] turned out to be 0.19 µM; in assay [4] it was 2 µM.
As to `Cc1scc2c1CN1CC(=O)NC1=N2.Cl`, the Delta A/min in assay [1] is 0.29; in [2], 0.198 ΔA/min. Besides, the EC50 in [3] is 3.5 µM; in [4] it was 17 µM.
In the case of `Cc1sc2c(c1Cl)CN1CC(=O)NC1=N2.Cl`, the Delta A/min in assay [10] was 0.28 ΔA/min. Also, the EC50 is 17 µM in [3] and 36 µM in [4].
Take `Cl.O=C1CN2Cc3c(sc4ccccc34)N=C2N1`: the Delta A/min was 0.183 in [1] and 0.092 ΔA/min in assay [2]. Besides, the EC50 in assay [3] turned out to be 0.15 µM; in assay [4], 5.3 µM.
As for `Cl.O=C1CN2Cc3c(sc4c3SCCC4)NC2=N1`, the Delta A/min was 0.171 in assay [1] and 0.125 ΔA/min in assay [2]. Further, the results for the EC50 in assay [3] and in assay [4] were 0.16 µM and 1.2 µM, respectively.
For `CC(C)(C)C1CCc2c(sc3c2CN2CC(=O)NC2=N3)C1.Cl` (stereo not given) the same measures were 0.117, 4000, 0.25 µM and 27 µM.
Consider `CCCCC1C(=O)NC2=Nc3sc4c(c3CN21)CCCC4` (stereo not given), for which the EC50 in assay [3] and in assay [4] was > 250 µM in each case.
For the compound `Cc1cc2c(s1)CN1CC(=O)NC1=N2.Cl`, the Delta A/min is 0.228 in assay [1] and 0.217 ΔA/min in [2]. Moreover, the results for the EC50 in assay [3] and in [4] were 12 µM and 250 µM, respectively.
For `Cc1sc2c(c1C)CN1C(=N2)NC(=O)C1C.Cl` (stereo not given), the Delta A/min in [1] is 0.183; in assay [2] it was 0.076 ΔA/min. Moreover, the EC50 in assay [3] came to 0.13 µM; in [4], 20 µM.
